Laboratory results reported in ChEMBL document CHEMBL4033653, “Effect of 1,2,3-triazole salts, non-classical bioisosteres of miltefosine, on Leishmania amazonensis” (Bioorg Med Chem, 2017).

What was measured:
[1] = tested on: Leishmania amazonensis; assay: Induction of mitochondrial membrane potential loss in Leishmania amazonensis IFLA/BR/1967/PH8 promastigotes at 2.5 uM after 24 hrs by JC-1 staining-based spectrofluorometric analysis relative to control; assay type: functional
Procedure, shortened: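 Exponential-phase WT (PH8) promastigotes at 1x10^7 cells/mL, treated 24 h at 25 °C with 2.5–20.0 µM, then harvested, washed and loaded with JC-1. Fluorescence read at 485/528 and 540/600 nm; ΔΨm taken as the 600/528 ratio. Untreated control set to 100%. Positive control was FCCP 20.0 µM for 30 min. Three experiments in triplicate.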

[2] = tested on: Leishmania amazonensis; assay: Induction of lipid inclusions in Leishmania amazonensis IFLA/BR/1967/PH8 promastigotes at 20 uM after 24 hrs by Nile Red satining-based spectrofluorometric analysis relative to control; assay type: functional
Procedure, shortened: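 WT (PH8) promastigotes at 1x10^7 cells/mL in exponential phase, cultured 24 h at 25 °C with or without 2.5–20.0 µM. Parasites incubated with Nile Red, then fluorescence measured spectrofluorometrically. Reported as arbitrary fluorescence units versus untreated parasites, mean of three experiments run in triplicate.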

[3] = tested on: Leishmania amazonensis; assay: Induction of ROS accumulation in Leishmania amazonensis IFLA/BR/1967/PH8 promastigotes at 20 uM after 72 hrs by H2DCFDA staining-based fluorometric analysis relative to control; assay type: functional
Procedure, shortened: (§1)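 WT exponential-phase promastigotes treated at 25 °C; adjusted to 2x10^7 cells in PBS, loaded with H2DCFDA 30 min dark at room temperature; fluorescence 485/528 nm versus untreated; three independent experiments.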

[4] = tested on: Leishmania amazonensis; assay: Induction of apoptosis in Leishmania amazonensis IFLA/BR/1967/PH8 promastigotes assessed as early apoptotic population at 20 uM after 24 hrs by Annexin V-FITC/PI staining based flow cytometric analysis (reference value: 5.29%); assay type: functional
Procedure, shortened: (§2)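 Exponential-phase WT promastigotes (1x10^7 cells/mL) cultured 24 h at 25 °C; stained annexin V-FITC plus PI, flow cytometry with 10,000 events gated on parasites; quadrant percentages; three independent experiments.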

[5] = tested on: Leishmania amazonensis; assay: Antileishmanial activity against Leishmania amazonensis IFLA/BR/1967/PH8 promastigotes after 72 hrs by MTT assay; assay type: functional
[6] = tested on: Leishmania amazonensis; assay: Induction of apoptosis in Leishmania amazonensis IFLA/BR/1967/PH8 promastigotes assessed as early apoptotic population at 2.5 uM after 24 hrs by Annexin V-FITC/PI staining based flow cytometric analysis (reference value: 5.29%); assay type: functional
[7] = tested on: Leishmania amazonensis; assay: Antileishmanial activity against Leishmania amazonensis IFLA/BR/1967/PH8 amastigotes infected in murine macrophages at 1.8 uM incubated for 72 hrs followed by compound washout measured after 72 hrs by microscopic method relative to control; assay type: functional; conditions: IFLA/BR/1967/PH8, 72 h
Procedure, shortened: (§3)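 Macrophages infected with WT PH8 parasites treated 72 h at 33 °C, 5% CO2; washed twice in PBS, then held in drug-free Warren's medium + 10% serum at 25 °C for 72 h; viable promastigotes counted microscopically versus untreated; three independent experiments in duplicate.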

[8] = tested on: Leishmania amazonensis; assay: Induction of apoptosis in Leishmania amazonensis IFLA/BR/1967/PH8 promastigotes assessed as late apoptotic population at 5 uM after 24 hrs by Annexin V-FITC/PI staining based flow cytometric analysis (reference value: 2.62%); assay type: functional; procedure, shortened: as §2
[9] = Hemolytic activity in human erythrocytes at 9.4 to 150 uM relative to control; assay type: ADME, cell-based, Erythrocyte; conditions: read-out: Activity
Procedure, shortened: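 Fresh human red cells suspended in PBS incubated with the compound; 1% saponin as positive control, untreated as negative; three experiments in triplicate.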

[10] = tested on: Leishmania amazonensis; assay: Antileishmanial activity against Leishmania amazonensis WHOM/BR/75/Josefa amastigotes transfected with green fluorescent protein infected in murine macrophages after 72 hrs by fluorometric analysis; assay type: functional
Procedure, shortened: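 Infected murine macrophages treated 0.78-100.0 µM for 72 h; fluorescence read at 540/600 nm for RFP parasites (PH8) and 485/528 nm for GFP parasites (Josefa strain); IC50 from three independent experiments in duplicate.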

[11] = tested on: Leishmania amazonensis; assay: Induction of ROS accumulation in Leishmania amazonensis IFLA/BR/1967/PH8 promastigotes at 5 uM after 72 hrs by H2DCFDA staining-based fluorometric analysis relative to control; assay type: functional; procedure, shortened: as §1
[12] = tested on: Leishmania amazonensis; assay: Antileishmanial activity against Leishmania amazonensis IFLA/BR/1967/PH8 amastigotes infected in murine macrophages at 0.9 uM incubated for 72 hrs followed by compound washout measured after 72 hrs by microscopic method relative to control; assay type: functional; conditions: IFLA/BR/1967/PH8, 72 h; procedure, shortened: as §3
[13] = tested on: Leishmania amazonensis; assay: Induction of apoptosis in Leishmania amazonensis IFLA/BR/1967/PH8 promastigotes assessed as necrotic population at 20 uM after 24 hrs by Annexin V-FITC/PI staining based flow cytometric analysis (reference value: 0.03%); assay type: functional; procedure, shortened: as §2
[14] = tested on: Leishmania amazonensis; assay: Induction of apoptosis in Leishmania amazonensis IFLA/BR/1967/PH8 promastigotes assessed as late apoptotic population at 2.5 uM after 24 hrs by Annexin V-FITC/PI staining based flow cytometric analysis (reference value: 2.62%); assay type: functional
[15] = tested on: Leishmania amazonensis; assay: Antileishmanial activity against Leishmania amazonensis IFLA/BR/1967/PH8 amastigotes infected in murine macrophages at 3.6 uM incubated for 72 hrs followed by compound washout measured after 72 hrs by microscopic method relative to control; assay type: functional; conditions: IFLA/BR/1967/PH8, 72 h; procedure, shortened: as §3

With `CC(=O)[O-].CCCCCCCCCCn1cc(CO)[n+](C)n1` the Activity [1] was 37.5%, the “fold change (FC)” value [2] was 2.5 and the Activity [3] was 75.5%. It also gave an Activity [4] of 30.92%, an IC50 [5] of 2600 nM and an Activity [6] of 30.6%. It also gave an inhibition at 1.8 µM [7] of 69%, an Activity [8] of 1.58% and a hemolysis at up to 150 µM [9] of under 5%. It also gave an IC50 [10] of 800 nM, an Activity [11] of 40.7% and an inhibition at 0.9 µM [12] of 61.9%. For the same compound, the Activity [13] was 3.97%, the Activity [14] was 0.82% and the inhibition at 3.6 µM [15] was 83.1%.
